Measured values reported in ChEMBL document CHEMBL4028846, “Insights on the Interaction between Transthyretin and Aβ in Solution. A Saturation Transfer Difference (STD) NMR Analysis of the Role of Iododiflunisal” (J Med Chem, 2017).
Activity calls are given as the source filed them. No cut-off for these calls is given here.

Key:
Transthyretin [1] = target: T1, Transthyretin (Homo sapiens, UniProt P02766); test: Binding affinity to recombinant human transthyretin expressed in Escherichia coli BL21 at 1:20 to 1:50 […] molar ratio by STD-NMR spectroscopic method
Procedure, shortened: (§1)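 Human recombinant WT TTR expressed in E. coli, purified by ion exchange then preparative gel electrophoresis. Protein 20−50 μM in PBS pH 6.0, […] 1:20 to 1:50, 298−313 K, optimized per case. On-resonance at aliphatic region (δ −0.2 to 0.16 ppm), off-resonance δ 100 ppm. Saturation by 20 ms PC9 pulse train, 2 s total, 600 MHz.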

Transthyretin [2] = target: T1, Transthyretin; test: Binding affinity to recombinant human transthyretin expressed in Escherichia coli BL21 at 1:4 protein to ligand molar ratio in presence of EGCG by STD-NMR spectroscopic method
Transthyretin [3] = target: T1, Transthyretin; test: Binding affinity to recombinant human transthyretin expressed in Escherichia coli BL21 at 1:45 protein to ligand molar ratio in presence of EGCG by STD-NMR spectroscopic method
Transthyretin [4] = target: T1, Transthyretin; test: Binding affinity to recombinant human transthyretin expressed in Escherichia coli BL21 at 1:45 protein to ligand molar ratio by STD-NMR spectroscopic method; procedure, shortened: as §1
Transthyretin [5] = target: T1, Transthyretin; test: Binding affinity to recombinant human transthyretin expressed in Escherichia coli BL21 at 1:45 protein to ligand molar ratio in presence of IDIF by STD-NMR spectroscopic method
Transthyretin [6] = target: T1, Transthyretin; test: Binding affinity to recombinant human transthyretin expressed in Escherichia coli BL21 by STD-NMR spectroscopic method
Procedure, shortened: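 Human recombinant WT TTR expressed in E. coli, purified by ion exchange then preparative gel electrophoresis. On-resonance at aliphatic region (δ −0.2 to 0.16 ppm), off-resonance δ 100 ppm. Saturation by 20 ms PC9 pulse train, 2 s total, 600 MHz.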

Transthyretin [7] = target: T1, Transthyretin; test: Binding affinity to recombinant human transthyretin expressed in Escherichia coli BL21 at 1:50 protein to ligand molar ratio by STD-NMR spectroscopic method; procedure, shortened: as §1

With CN(C)C[C@H](O)[C@@H](O)[C@H](O)[C@H](O)CO.O=C(O)c1cc(-c2ccc(F)cc2F)cc(I)c1O as the compound, how does the Activity (Transthyretin [1]) read?
The Activity was “Active”.

What about the Activity (Transthyretin [2]) of the same compound?
Its Activity is “Active”.

CC(C)C[C@H](NC(=O)[C@H](CCCCN)NC(=O)[C@H](CCC(N)=O)NC(=O)[C@H](Cc1cnc[nH]1)NC(=O)[C@H](Cc1cnc[nH]1)NC(=O)[C@@H](N)C(C)C)C(=O)N[C@H](C(=O)N[C@@H](Cc1ccccc1)C(=O)N[C@@H](Cc1ccccc1)C(=O)N[C@@H](C)C(=O)N[C@@H](CCC(=O)O)C(=O)N[C@@H](CC(=O)O)C(=O)N[C@H](C(=O)NCC(=O)N[C@@H](CO)C(=O)N[C@@H](CC(N)=O)C(=O)N[C@@H](CCCCN)C(=O)O)C(C)C)C(C)C was tested. Which Activity (Transthyretin [3]) did it give?
The Activity was “inactive”.

What about the Activity (Transthyretin [4]) of the same compound?
Its Activity is “Active”.

What about the Activity (Transthyretin [5]) of the same compound?
Its Activity is “Active”.

Which Activity (Transthyretin [1]) does the source give for CN(C)C[C@H](O)[C@@H](O)[C@H](O)[C@H](O)CO.O=C(O)c1cc(-c2ccc(F)cc2F)ccc1O here?
The Activity was “Active”.

Which Activity (Transthyretin [1]) does the source give for C[C@H](NC(=O)[C@@H](N)CC(=O)O)C(=O)N[C@@H](CCC(=O)O)C(=O)N[C@@H](Cc1ccccc1)C(=O)N[C@@H](CCCNC(=N)N)C(=O)N[C@@H](Cc1cnc[nH]1)C(=O)N[C@@H](CC(=O)O)C(=O)N[C@@H](CO)C(=O)NCC(=O)N[C@@H](Cc1ccc(O)cc1)C(=O)N[C@@H](CCC(=O)O)C(=O)O here?
Its Activity is “inactive”.

For H-YEVHHQKLVFF-OH, which Activity (Transthyretin [1]) is on record?
Its Activity is “inactive”.

With O=C(O[C@@H]1Cc2c(O)cc(O)cc2O[C@@H]1c1cc(O)c(O)c(O)c1)c1cc(O)c(O)c(O)c1 [EPIGALOCATECHIN GALLATE] as the compound, how does the Kd (Transthyretin [6]) read?
The Kd was 0.4 µM.

And the Activity (Transthyretin [7])?
Its Activity is “Active”.
